Test results taken from BindingDB's records for doi:10.1016/j.bmc.2007.11.023 (2008).

Target: Mitochondrial complex I; NADH oxidoreductase (Bos taurus, UniProt P25708+P52505)
Assay: Inhibition of NADH-ubiquinone oxidoreductase assessed as NADH oxidase activity in bovine heart submitochondrial particles
Summary of the method: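 Bovine heart submitochondrial particles (sonicated mitochondria isolated by differential centrifugation) in air-saturated 75 mM sodium potassium phosphate, pH 7.4, with 1 mM each EDTA and MgCl2, at 30 °C and 42–219 µg/mL protein. Compounds added in methanol (≤2% v/v) and preincubated 4 min. The reaction is started with 0.16 mM NADH (final). Oxidation is followed over 4 min as A340 decrease. Means of 2–4 independent experiments.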

Chain of Mitochondrial complex I; NADH oxidoreductase (P25708 21-464 limits assumed, other chains not shown): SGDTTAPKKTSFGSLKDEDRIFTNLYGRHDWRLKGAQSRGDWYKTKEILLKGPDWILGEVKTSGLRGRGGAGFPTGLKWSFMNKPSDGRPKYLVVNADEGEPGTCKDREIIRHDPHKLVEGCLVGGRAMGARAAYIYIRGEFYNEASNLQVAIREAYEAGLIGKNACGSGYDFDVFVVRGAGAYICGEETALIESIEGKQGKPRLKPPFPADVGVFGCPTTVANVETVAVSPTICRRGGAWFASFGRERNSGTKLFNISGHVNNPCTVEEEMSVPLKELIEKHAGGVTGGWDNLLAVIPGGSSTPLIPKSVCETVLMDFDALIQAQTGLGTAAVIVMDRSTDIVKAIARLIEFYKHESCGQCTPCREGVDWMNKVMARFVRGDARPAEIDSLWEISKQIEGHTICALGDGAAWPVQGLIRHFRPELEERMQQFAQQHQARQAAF

Compound	IC50 [µM]
CCCC1(O)C(=O)C(C)C(=O)N=C1C=CC(C)C/C=C/C(C)C (configuration not stated) [IROMYCIN E]	> 25.3
CCCC1C(=O)C(C)(O)C(=O)N=C1C=CC(C)C/C=C/C(C)C (configuration not stated) [IROMYCIN F]	> 25.3
